Assay results gathered from unrelated publications.
CDK7: Cyclin-dependent kinase 7 (CDK7, Homo sapiens, UniProt P50613)

Compound	target	effect on	action	method	concentration	measurement	result
Cc1ccc(NC(=O)c2ccnc(C(F)(F)F)c2)cc1-c1cc(OCCO)nc(N2CCOCC2)c1	CDK7	binding		competition with immobilised ligand	1 µM	remaining binding	98%
C1=C/COCc2cc(ccc2OCCN2CCCC2)Nc2nccc(n2)-c2cccc(c2)COC/1	CDK7	binding			0.1 µM	remaining binding	21%
CCCCC(=O)Nc1ccc(-c2ccc3ncn(CCC)c(=O)c3c2)cn1	CDK7	binding		competition with immobilised ligand	0.5 µM	remaining binding	83%
CN1CCN(C(=O)c2ccc(NC(=O)Nc3ccc(N(C)c4ccnc(Nc5ccc(CS(C)(=O)=O)cc5)n4)cc3)cc2)CC1	CDK7	binding		competition with immobilised ligand	1 µM	remaining binding	61%
C[C@]1(O)CCCN(c2nc(Nc3ccc(S(=O)(=O)N[C@H]4CC[C@H](CN5CCN(c6ccc(C7CCC(=O)NC7=O)cc6F)CC5)CC4)cc3Cl)ncc2C(F)(F)F)C1 (some centres unmarked)	CDK7	binding		competition with immobilised ligand	1 µM	remaining binding	100%
C=CC(=O)N1CCC[C@@H](n2nc(-c3ccc(Oc4ccccc4)cc3)c3c(N)ncnc32)C1	CDK7	enzyme activity	inhibitor		1 µM	inhibition	28%
CC(C)S(=O)(=O)c1ccc2nccc(Nc3ccc4sc(C5CCCC5)nc4c3)c2c1	Cyclin-dependent kinase 7, with cyclin H (CDK7, Homo sapiens, UniProt P50613)	enzyme activity	inhibitor		1 µM	activity vs control	106%
C=CC(=O)N1CCC([C@@H]2CCNc3c(C(N)=O)c(-c4ccc(Oc5ccccc5)cc4)nn32)CC1	CDK7	enzyme activity	inhibitor		1 µM	inhibition	21%
COc1ccc2oc(-c3ccc4nc(N)oc4c3)c/c(=N\c3ccccc3NC(=O)CCN)c2c1	CDK7	binding			1 µM	remaining binding	97%
CNS(=O)(=O)c1ccc(Nc2ncc(C(F)(F)F)c(N3CCC[C@](C)(O)C3)n2)c(C)c1	CDK7	binding		competition with immobilised ligand	1 µM	remaining binding	83%
N#Cc1ccc(NC(=O)Nc2ccccc2)cc1	CDK7	cell-free assay		competition with immobilised ligand	25 µM	remaining binding	94%
